Published values collected from several papers.
Each line is one published result; the experiments were not run side by side.
MAOB: Amine oxidase [flavin-containing] B (MAOB, Homo sapiens, UniProt P27338)

For COc1cccc(NC(=O)c2ccc3c(c2)C(=O)NC3=O)c1, the inhibition was less than 5% (MAOB; enzyme activity, inhibitor; 1 µM).
C1=C/COCc2cc(ccc2OCCN2CCCC2)Nc2nccc(n2)-c2cccc(c2)COC/1 has a remaining binding of 100% (Tyrosine-protein kinase HCK (HCK, Homo sapiens, UniProt P08631); binding; 0.1 µM).
For NC/C(=C\F)COc1cccc(Cn2c(=S)[nH]c(=O)c3[nH]cnc32)c1, the inhibition was 29.1% (MAOB; enzyme activity, inhibitor; 200 pM).
For CCCCC(=O)Nc1ccc(-c2ccc3ncn(CCC)c(=O)c3c2)cn1, the remaining binding was 92% (Serine/threonine-protein kinase NLK (NLK, Homo sapiens, UniProt Q9UBE8); binding, competition with immobilised ligand; 0.5 µM).
With O=C(N[C@@H](CSCc1nc2cc([N+](=O)[O-])ccc2[nH]1)C(=O)NO)c1ccccc1 the inhibition was 13.6% (Lactoylglutathione lyase (GLO1, Homo sapiens, UniProt Q04760); enzyme activity, inhibitor; 1 µM).
O=C(Nc1ccc(F)c(Br)c1)c1ccc2c(c1)C(=O)NC2=O has an inhibition of 97.3% (MAOB; enzyme activity, inhibitor; 1 µM).
With COc1ccc2oc(-c3ccc4nc(N)oc4c3)c/c(=N\c3ccccc3NC(=O)CCN)c2c1 the remaining binding was 37% (Phosphatidylinositol 3-kinase C2 domain-containing subunit gamma (PIK3C2G, Homo sapiens, UniProt O75747); binding; 1 µM).
O=C(Nc1ccc(Cl)c(F)c1)c1ccc2c(c1)C(=O)NC2=O gave an inhibition of 87% (MAOB; enzyme activity, inhibitor; 1 µM).
For C[C@]1(O)CCCN(c2nc(Nc3ccc(S(=O)(=O)N[C@H]4CC[C@H](CN5CCN(c6ccc(C7CCC(=O)NC7=O)cc6F)CC5)CC4)cc3F)ncc2C(F)(F)F)C1 (stereo partly drawn), the remaining binding was 45% (NUAK family SNF1-like kinase 2 (NUAK2, Homo sapiens, UniProt Q9H093); binding, competition with immobilised ligand; 1 µM).
For C#Cc1cc(-c2cc(Nc3nc(N[C@@H](C)c4ccc(F)cn4)ncc3Cl)n[nH]2)ccc1C=O, the inhibition was 4.78% (Dual specificity tyrosine-phosphorylation-regulated kinase 4 (DYRK4, Homo sapiens, UniProt Q9NR20); enzyme activity, inhibitor; 0.2 µM).
O=C(Nc1ccc(Cl)c(Br)c1)c1ccc2c(c1)C(=O)NC2=O gave an inhibition of 97.5% (MAOB; enzyme activity, inhibitor; 1 µM).
Nc1ncnc2c1ncn2[C@@H]1O[C@H](COP(=O)(O)OP(=O)(O)OP(=O)(O)O)[C@@H](O)[C@H]1O has a Km of 102 µM (GUK1 (Homo sapiens, UniProt Q16774); enzyme activity, substrate).
